Compounds with a hit are over-represented: about 2.3% of the library has one in this group of screens.
TRPC4 agonist = activators of mouse TRPC4 channel, primary screen, Fluo4 calcium, HEK293 TRPC4beta/mu-opioid cells | B-score at 10 µM | 310,000 tested, 0.49% active | Fluo4 calcium fluorescence; active compounds read high | AID 2237, 2010 | Short transient receptor potential channel 4 (Mus musculus), Q9QUQ5;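 active = B-score above 5 SD of library B-scores, and initial fluorescence ratio not above library mean plus 5 SD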;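 also: positive B-score marks a calcium rise read as TRPC4 activation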
Target sequence (Q9QUQ5 whole entry, looked up): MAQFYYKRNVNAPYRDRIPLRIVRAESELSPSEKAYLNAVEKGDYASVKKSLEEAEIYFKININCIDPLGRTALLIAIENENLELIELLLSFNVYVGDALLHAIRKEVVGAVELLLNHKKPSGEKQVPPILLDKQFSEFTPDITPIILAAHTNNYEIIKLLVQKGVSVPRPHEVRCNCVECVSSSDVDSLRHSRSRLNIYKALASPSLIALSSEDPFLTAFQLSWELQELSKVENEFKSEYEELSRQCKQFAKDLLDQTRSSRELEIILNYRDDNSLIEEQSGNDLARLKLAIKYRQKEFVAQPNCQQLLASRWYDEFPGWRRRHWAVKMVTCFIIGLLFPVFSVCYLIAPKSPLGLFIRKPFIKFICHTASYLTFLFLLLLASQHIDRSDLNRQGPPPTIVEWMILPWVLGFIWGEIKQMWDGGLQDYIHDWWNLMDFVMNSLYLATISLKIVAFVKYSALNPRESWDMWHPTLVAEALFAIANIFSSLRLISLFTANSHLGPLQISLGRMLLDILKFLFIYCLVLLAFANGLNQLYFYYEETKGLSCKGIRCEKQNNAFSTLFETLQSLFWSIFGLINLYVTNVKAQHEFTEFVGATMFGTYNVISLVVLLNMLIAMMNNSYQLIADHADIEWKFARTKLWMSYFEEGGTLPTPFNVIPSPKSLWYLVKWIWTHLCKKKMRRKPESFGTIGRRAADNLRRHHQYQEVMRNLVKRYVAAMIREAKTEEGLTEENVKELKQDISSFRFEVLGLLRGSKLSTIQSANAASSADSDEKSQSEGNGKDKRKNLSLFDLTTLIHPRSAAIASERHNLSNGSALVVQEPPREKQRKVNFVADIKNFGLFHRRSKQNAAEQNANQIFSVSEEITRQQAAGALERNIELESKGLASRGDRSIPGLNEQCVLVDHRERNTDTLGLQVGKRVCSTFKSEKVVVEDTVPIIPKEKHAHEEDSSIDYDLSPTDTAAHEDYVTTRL
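Test system: HEK293 cells stably co-expressing mouse TRPC4beta and mu-opioid receptor | Schedule: Fluo4 dye loading 45 min at room temperature, 110 s recording | Measured by: Kinetic Fluo4 calcium fluorescence, 5 s baseline at 1 Hz | Evaluation: B score of integrated ratio | Controls: Buffer (low) and maximal DAMGO (high)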
TRPC4 block = inhibitors of mouse TRPC4 channel, primary screen, Fluo4 calcium, HEK293 TRPC4beta/mu-opioid cells. Short transient receptor potential channel 4 (Mus musculus), Q9QUQ5. DAMGO-evoked Fluo4 calcium flux; active compounds read low. B-score at 10 µM. 300,000 tested, 0.39% active. AID 2247, 2010;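 active = B-score over 3 SD under the library average, no early fluorescence shift, positive overall ratio signal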
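Material: HEK293 cells with stable TRPC4beta plus mu-opioid receptor expression; probe or stimulus: DAMGO in two steps, submaximal then maximal; technique: Fluo4 calcium fluorescence by kinetic imaging, 5 s 1 Hz baseline; measure: integrated fluorescence ratio relative to baseline, converted to per-well B score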
TRPC6 inh = mouse TRPC6 channel inhibitors, primary screen, cell-based, HEK293, membrane potential dye; B-score at 10 µM; Short transient receptor potential channel 6 (Mus musculus), Q61143; 310,000 tested, 1.1% active; ACh-evoked depolarization; active compounds read low;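 active = B-score under library mean minus 3 SD, initial fluorescence not abnormally high, positive integrated signal ratio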;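 also: B-score derived from integrated fluorescence ratio over the kinetic read; more negative B-score means stronger inhibition of depolarization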
TRPC6 activator = mouse TRPC6 channel activators, primary screen, cell-based, HEK293, membrane potential dye. Short transient receptor potential channel 6 (Mus musculus), Q61143. HEK293-TRPC6 membrane potential dye fluorescence; active compounds read high. B-score at 10 µM. 310,000 tested, 0.13% active;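 active = B-score of the integrated fluorescence ratio above library mean plus 3 SD, and starting fluorescence ratio within library mean plus 5 SD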;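 also: higher score means more depolarization so channel activation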
TRPC4 potent = positive allosteric modulators of TRPC4, primary screen, cell-based, mouse TRPC4beta, HEK293 mu-opioid, Fluo-4 calcium; B-score at 10 µM; 310,000 tested, 0.42% active; DAMGO EC20, Fluo-4 Ca2+ flux; active compounds read high; Short transient receptor potential channel 4 (Mus musculus), Q9QUQ5; AID 2227, 2009;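 active = B-score of calcium response area above 5 SD of library B-scores, with initial fluorescence ratio within 5 SD of library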;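 also: B-score of integrated fluorescence ratio over time as area under calcium response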
TRPC4 sel inh 2 = second check of whether TRPC6 inhibitors also affect mouse TRPC4; shares compounds with TRPC6 inh; inhibition, % at 10 µM; 920 tested, 42% active; HEK293 TRPC4/MOR, membrane potential dye fluorescence; channel activated by saturating DAMGO dose;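 active = compounds whose fluorescence signal differed from control wells by over 3 SD, either direction, in both duplicate plates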
TRPC4 spec = mouse TRPC4 modulation by TRPC6 hits, confirmation, selectivity assay for TRPC6 inhibitor project, cell-based, HEK293 TRPC4/mu-opioid, membrane potential dye | activity change, negative = inhibition, % at 10 µM | AID 2777, 2010 | 920 tested, 61% active | shares compounds with TRPC6 inh | membrane potential fluorescence;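 active = rise or fall in signal beyond 3 SD of buffer-only wells in both replicate plates, either sign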;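 also: integrated kinetic ratio of fluorescence range over baseline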
HEK293 MPD ctr 2-1 = nonspecific membrane potential effects, parental HEK293, confirmation, counter-screen for TRPC6 inhibitor project, cell-based, second counter screen; signal change vs control, % at 10 µM; shares compounds with TRPC6 inh; parental HEK293 membrane potential dye fluorescence; maximal acetylcholine challenge after compound addition; 920 tested, 31% active;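 active = membrane potential signal moving either way by over 3 SD of the maximum-effect control, in both duplicate plates, meaning non-specific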
HEK293 MPD ctr-1 = membrane potential modulation in parental HEK293, confirmation, counter-screen for TRPC6 inhibitor project, cell-based; membrane potential signal change, % at 10 µM; shares compounds with TRPC6 inh; parental HEK293 membrane potential dye fluorescence; 920 tested, 60% active;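 active = membrane potential signal shifting up or down by more than 3 SD of buffer-only wells, on both duplicate plates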
HEK293 MPD ctr-2 = parental HEK293 membrane potential modulation, confirmation, counter-screen for TRPC6 modulator project, cell-based | membrane potential dye fluorescence | shares compounds with TRPC6 inh | membrane potential signal change, % at 10 µM | 2,400 tested, 51% active;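 active = membrane potential signal moves up or down beyond 5 SD from buffer-only wells, on both duplicate plates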
HEK293 MPD ctr 2-2 = second counter-screen for TRPC6 modulators: effect in parental HEK293 cells; inhibition, % at 10 µM; 2,400 tested, 14% active; shares compounds with TRPC6 inh; AID 488926; membrane potential dye fluorescence; after compound, maximal acetylcholine stimulation;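 active = membrane potential signal drops by more than 5 SD from the mean control signal, in both duplicate plates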;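 also: plate controls were acetylcholine ECmax control wells for no effect and buffer only wells for full effect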
TRPC4 ctr mod = TRPC4 modulation by TRPC6 hit compounds, confirmation, selectivity assay for TRPC6 modulator project, cell-based, HEK293 TRPC4/mu-opioid, membrane potential dye, mouse. shares compounds with TRPC6 inh. membrane potential fluorescence. percent change from control (negative = decrease, positive = increase), % at 10 µM. 2,400 tested, 69% active. AID 488927, 2010;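 active = membrane potential signal moved up or down beyond 5 SD of buffer control wells, in both duplicate plates, actives on both sides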;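 also: plate controls were assay buffer wells for no effect and DAMGO maximal-effect wells for full effect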
TRPC4/MOR inh 2 = second selectivity test of TRPC6 modulators against mouse TRPC4 | shares compounds with TRPC6 inh | HEK293 TRPC4/mu-opioid, membrane potential dye fluorescence; stimulated with maximal-effect DAMGO | inhibition, % at 10 µM | 2,400 tested, 55% active;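 active = drop in membrane potential signal beyond 5 SD of the control wells in both duplicate plates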;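 also: TRPC4 counter screen for TRPC6 hits run under conditions tuned for TRPC6 not TRPC4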
TRPC6 block conf = mouse TRPC6 channel inhibitors, confirmation, HEK293 cells, membrane potential dye, duplicate; shares compounds with TRPC6 inh; ACh-evoked depolarization; inhibition, % at 10 µM; 3,300 tested, 43% active;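 active = fluorescence ratio falls more than 5 SD below the full-stimulation control mean, in both duplicate runs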;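 also: integrated fluorescence ratio of peak minus minimum over baseline after agonist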
TRPC6 act confirm = mouse TRPC6 channel activators, confirmation, HEK293 cells, membrane potential dye, duplicate. shares compounds with TRPC6 inh. HEK293-TRPC6 membrane potential dye fluorescence, FDSS. activation, % at 10 µM. 2,800 tested, 11% active. AID 488961, 2010;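 active = ratio signal rise beyond 5 SD above unstimulated control wells' mean, seen in both duplicate runs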;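 also: plate controls were buffer EC0 wells for no effect and acetylcholine ECmax response for full effect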
Active calls of the source: *; i = inactive; nt = no result given; + = active, no number.

SMILES	TRPC4 agonist	TRPC4 block	TRPC6 inh	TRPC6 activator	TRPC4 potent	HEK293 MPD ctr-2	HEK293 MPD ctr 2-2	TRPC4 ctr mod	TRPC4/MOR inh 2	TRPC6 block conf	TRPC6 act confirm	others
O=C(c1cccc(C(F)(F)F)c1)N1CCN(C2CCCCC2)CC1	i	i	-5.6*	i	i	i	i	11%*	i	40%*	nt
Cc1ccc(-n2ncc(C(=O)Nc3cc(Cl)ccc3Cl)c2C2CCNCC2)cc1	i	i	i	i	i	nt	nt	nt	nt	nt	nt
c1ccc(-c2nc(N3CCCCCC3)c3ccccc3n2)nc1	i	i	-9.7*	i	i	-202%*	70%*	-30%*	73%*	62%*	i
CCOC(=O)C1CCCN(C2=C(NS(=O)(=O)c3ccc(Br)cc3)C(=O)c3ccccc3C2=O)C1 (stereo not given)	i	i	i	i	i	nt	nt	nt	nt	nt	nt
COCCSc1nc2sc3c(c2c(=O)n1-c1ccccc1)CCN(C)C3	i	i	-7.5*	i	i	-108%*	i	-22%*	i	i	i
O=C(c1cccc(C(=O)N2CCN(c3ccccc3F)CC2)n1)N1CCN(c2ccccc2F)CC1	i	i	-10*	12*	i	142%*	i	29%*	64%*	88%*	130%*
COc1ccc(Cn2c(-c3ccc(C)cc3)c[n+]3ccccc23)cc1	i	i	-6.2*	i	i	-232%*	i	-30%*	48%*	46%*	i
CCCNC(=O)C1=C(C)C(=O)OC12CCC(C)CC2 (stereo not given)	i	i	i	i	i	nt	nt	nt	nt	nt	nt
NC(=O)COC(=O)c1cc(-c2cccs2)nn1-c1ccccc1	i	nt	i	i	i	nt	nt	nt	nt	nt	nt
N#Cc1cccc(C(c2nnnn2CCc2ccccc2)N2CCN(C3CCCCC3)CC2)c1 (stereo not given)	i	i	-5*	i	i	i	i	i	70%*	54%*	i
OC1=C(O)c2nc3cc(C(F)(F)F)ccc3nc21	i	i	i	i	i	nt	nt	nt	nt	nt	nt
Cc1ccc([C@@H]2[C@@H]3C(=O)N(C)C(=O)[C@@H]3[C@]3(C)C(=O)N(Cc4ccc(-c5ccccc5)cc4)CC(=O)N23)o1	i	i	i	i	i	nt	nt	nt	nt	nt	nt
O=C(O)C1C2C=CC(C2)C1C(=O)Nc1ccc2c(c1)OCCO2 (stereo not given)	i	i	i	i	i	nt	nt	nt	nt	nt	nt
Cc1sc2nc(CSC(C)C(=O)Nc3cc(S(C)(=O)=O)ccc3Cl)[nH]c(=O)c2c1C (stereo not given)	i	i	i	i	i	nt	nt	nt	nt	nt	nt
Cc1c(Cl)cccc1Nc1nc(NCCO)c2ccccc2n1	i	i	-6.9*	i	i	nt	nt	nt	nt	i	i	TRPC4 sel inh 2=51%*;TRPC4 spec=i;HEK293 MPD ctr 2-1=i;HEK293 MPD ctr-1=i
Cc1cc(Cl)ccc1C(=O)C1CCCN(C(=O)c2cc(C(C)C)no2)C1 (stereo not given)	i	i	-6.2*	i	i	98%*	i	20%*	i	48%*	nt
Cc1ccc(/C=N/n2c(C3CCCCC3)n[nH]c2=S)cc1	i	i	i	i	i	nt	nt	nt	nt	nt	nt
Cc1ccc(OCC(=O)NNC(=O)c2cccnc2)cc1C	i	i	-5.7*	i	i	i	i	i	i	i	i
CN1CCN(C(CNC(=O)C(=O)Nc2ccc3c(c2)OCO3)c2ccc(F)cc2)CC1 (stereo not given)	i	i	-6*	i	i	100%*	i	12%*	i	39%*	i
N=C1/C(=C\c2coc3ccccc3c2=O)C(=O)N=C2SC=CN12	i	i	-8*	26*	i	640%*	118%*	119%*	77%*	i	107%*
O=C(Cn1ncc2c([nH]c3ccccc32)c1=O)N1CCOCC1	i	i	i	i	i	nt	nt	nt	nt	nt	nt
CCOC(=O)c1c(N=CN(C)C)c2cc([N+](=O)[O-])cnc2n1C	i	i	-5.7*	i	i	-146%*	i	-23%*	44%*	54%*	i
Cc1ccc(S(=O)(=O)N2CCC(Oc3cccc(C(F)(F)F)c3)CC2)cc1	i	i	-7.3*	i	i	nt	nt	nt	nt	i	nt	TRPC4 sel inh 2=i;TRPC4 spec=i;HEK293 MPD ctr 2-1=i;HEK293 MPD ctr-1=i

Compound activity: PubChem BioAssay, Johns Hopkins Ion Channel Center
